# Data reported in PMC6064589 (Diabetes Therapy, 2018).
# Read-outs that look alike come from different tables or passages of the source.
# What was measured:
# healthy subjects [1] = type: in vivo, human; conditions: single oral 400 mg dose, N = 76
# How it was run: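 Placebo-arm subjects received single oral 400 mg positive control or matching placebo in nested crossover, before (baseline) and after (week 15) placebo treatment. […] Supine Holter ECGs pre-dose and 1, 2, 3, 6, 12, 18, 24 h. QTcI analysed by ANOVA (treatment, period, subject fixed; pre-dose QTcI covariate). 3 and 6 h confirmatory with 95% CI; other times with 90% CI.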
# healthy subjects [2] = conditions: cited from earlier work
# healthy subjects [3] = test: Other ECG assessments; type: in vivo, human
# How it was run: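 ECGs come from the same Holter recordings: 11 time points, pre-dose to 48 h after last dose at 0.5, 1.0 and 1.5 mg. HR, PR and QRS use the same model. Outlier cut-offs: HR <50 or >100 bpm; PR >220 ms and/or >25% change from baseline; QRS >110 ms and/or >25% change. A cardiologist read one random ECG per time point for T/U wave abnormalities.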
# [4] = tested on: dipeptidyl peptidase-4 (DPP-4); conditions: due to substitution at position 8; cited from earlier work
# [5] = phase 3 trials; cited from earlier work
# [6] = Pharmacokinetics of semaglutide at steady state of each dose level; type: in vivo, human; conditions: doses 0.25-1.5 mg at steady state
# healthy subjects [7] = test: Safety and tolerability; type: in vivo, human
# How it was run: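 Healthy subjects received s.c. test peptide or placebo once weekly for 16 weeks, escalating 0.25→0.5→1.0→1.5 mg every 4 weeks, with 5–7-week follow-up. Some injections were given on-site, the rest self-administered. Recorded: adverse events, hypoglycaemic events, anti-drug antibodies at follow-up, haematology, biochemistry, urinalysis, calcitonin, vital signs, ECG, physical examination, body weight and fasting plasma glucose changes from baseline.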
# healthy subjects [8] = type: in vivo, human
# How it was run: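 Healthy subjects randomised to once-weekly s.c. test peptide or placebo, escalated every 4 weeks (0.25, 0.5, 1.0, 1.5 mg) over 16 weeks. Supine continuous 12-lead Holter (Mason-Likar) ECGs at steady state of each level: pre-dose and 12, 18, 24, 25, 26, 27, 30, 36, 42, 48 h. QT/RR measured semi-automatically, lead II. QTcI=QT/RR^β (subject-specific β); QTcL, QTcF, QTcB. Placebo-subtracted baseline-adjusted means, two-sided 90% CIs.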
# [9] = s.c. once weekly, escalated 0.25 to 1.5 mg over 16 weeks, N = 83
# [10] = 1.5 mg at steady state, 0-48 h after dosing
compound,measurement,setting,value
COc1c(N2C[C@@H]3CCCN[C@@H]3C2)c(F)cc2c(=O)c(C(=O)O)cn(C3CC3)c12 [moxifloxacin],"Estimated treatment difference moxifloxacin vs. placebo, QTcI",healthy subjects [1]; 1 h after dosing,10.0 ms
same,"Estimated treatment difference moxifloxacin vs. placebo, QTcI",healthy subjects [1]; 2 h after dosing,12.3 ms
same,"Estimated treatment difference moxifloxacin vs. placebo, QTcI",healthy subjects [1]; 3 h after dosing (confirmatory endpoint),12.3 ms
same,"Estimated treatment difference moxifloxacin vs. placebo, QTcI",healthy subjects [1]; 6 h after dosing (confirmatory endpoint),8.9 ms
liraglutide,PR interval prolongation,healthy subjects [2],A PR interval prolongation has also been observed
same,Prolongation of the QTcI interval or QTc by other correction methods,healthy subjects [2]; healthy subjects,neither albiglutide administered once weekly nor liraglutide administered once daily have been observed to prolong the QTcI interval
albiglutide,PR interval prolongation,healthy subjects [2],A PR interval prolongation has also been observed
same,Prolongation of the QTcI interval or QTc by other correction methods,healthy subjects [2]; healthy subjects,neither albiglutide administered once weekly nor liraglutide administered once daily have been observed to prolong the QTcI interval
exenatide,Correlation between exposure and QTc interval,healthy subjects [2]; single dose,positive correlation
same,Prolongation of QTcP or QTcI,"healthy subjects [2]; supratherapeutic concentrations, intravenous, healthy subjects",no prolongation
CC[C@H](C)[C@H](NC(=O)[C@H](Cc1ccccc1)NC(=O)[C@H](CCC(=O)O)NC(=O)[C@H](CCCCNC(=O)COCCOCCNC(=O)COCCOCCNC(=O)CC[C@H](NC(=O)CCCCCCCCCCCCCCCCC(=O)O)C(=O)O)NC(=O)[C@H](C)NC(=O)[C@H](C)NC(=O)[C@H](CCC(N)=O)NC(=O)CNC(=O)[C@H](CCC(=O)O)NC(=O)[C@H](CC(C)C)NC(=O)[C@H](Cc1ccc(O)cc1)NC(=O)[C@H](CO)NC(=O)[C@H](CO)NC(=O)[C@@H](NC(=O)[C@H](CC(=O)O)NC(=O)[C@H](CO)NC(=O)[C@@H](NC(=O)[C@H](Cc1ccccc1)NC(=O)[C@@H](NC(=O)CNC(=O)[C@H](CCC(=O)O)NC(=O)C(C)(C)NC(=O)[C@@H](N)Cc1cnc[nH]1)[C@@H](C)O)[C@@H](C)O)C(C)C)C(=O)N[C@@H](C)C(=O)N[C@@H](Cc1c[nH]c2ccccc12)C(=O)N[C@@H](CC(C)C)C(=O)N[C@H](C(=O)N[C@@H](CCCNC(=N)N)C(=O)NCC(=O)N[C@@H](CCCNC(=N)N)C(=O)NCC(=O)O)C(C)C [semaglutide],Increased PR interval of > 25% above baseline,healthy subjects [3]; 0.5 mg group,none
same,Increased PR interval of > 25% above baseline,healthy subjects [3]; 1.0 and 1.5 mg treatment groups,five
same,Second-degree or higher-grade atrioventricular block,healthy subjects [3]; all ECGs evaluated by the cardiologist,no observations of a second-degree atrioventricular block or higher-grade atrioventricular blocks
same,Changes in QRS complex duration of > 25% above baseline,healthy subjects [3]; any of the treatment arms,No changes
same,Subjects with T wave abnormalities,"healthy subjects [3]; doses 0.5 or 1.0 mg, female subjects, all of no clinical relevance",three
same,U wave abnormalities,healthy subjects [3]; either group,no U wave abnormalities were observed
same,Susceptibility to degradation by dipeptidyl peptidase-4 (DPP-4),[4],less susceptible to degradation
same,Mean increases in HR with semaglutide versus placebo,[5],up to 3 bpm
same,Increase in AUC0−48h and Cmax with increasing dose,[6],consistent with dose proportionality
same,Diastolic BP change from baseline to last dose,"healthy subjects [7]; 16-week treatment, mean ± SD",5 ± 8 mmHg
same,HR change from baseline to last dose (vital signs),"healthy subjects [7]; 16-week treatment, mean ± SD",10 ± 9 bpm
same,Development of anti-semaglutide antibodies,healthy subjects [7]; at follow-up,no subjects developed anti-semaglutide antibodies
same,Severe hypoglycemic episodes,healthy subjects [7]; in vivo,No severe hypoglycemic episodes were reported
same,"Events leading to withdrawal, percentage of subjects",healthy subjects [7]; [9],2.4%
same,"Gastrointestinal disorders (predominantly nausea, vomiting and diarrhea), subjects",healthy subjects [7]; [9],56.6%
same,"Metabolism and nutrition disorders (predominantly decreased appetite), subjects",healthy subjects [7]; [9],51.8%
same,Upper limits of all 11 two-sided 90% CIs for the mean ΔΔQTcI,"healthy subjects [8]; 0.5 mg at steady state, 0-48 h after dosing",< 10 ms
same,Upper limits of all 11 two-sided 90% CIs for the mean ΔΔQTcI,"healthy subjects [8]; 1.0 mg at steady state, 0-48 h after dosing",< 10 ms
same,Maximum upper limit of the two-sided 90% CI for the time-matched ΔΔQTcI,healthy subjects [8]; [10],0.3 ms
same,Upper limits of the 11 two-sided 90% CIs of ΔΔQTcI,healthy subjects [8]; [10],< 10 ms
same,"Prolongation of the uncorrected QT interval, QTcL or QTcF","healthy subjects [8]; doses of 0.5, 1.0 and 1.5 mg at steady state",No prolongation was observed
same,"QTcB, upper limits of the 90% CIs",healthy subjects [8]; for at least one time point at all dose levels,> 10 ms
dulaglutide,QTc prolongation,healthy subjects [2]; administered once weekly,not associated with QTc prolongation
same,PR interval prolongation,healthy subjects [2],A PR interval prolongation has also been observed
